{"source": "the EternaBench riboswitch data", "key": {"MS2 coat protein [1]": {"test_system": "MS2 coat protein", "test": "apparent Kd, MS2 coat protein; higher = weaker binding; RNA-MaP array", "method_in_brief": "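In Tris-HCl pH 7.5 buffer with KCl, MgCl2, BSA, DTT, tRNA and Tween20, with or without input ligand, fluorescently labeled MS2 coat protein at 1.5 nM to 3 μM was incubated at room temperature with designed RNAs. The RNAs had been transcribed on an Illumina sequencing chip from sequenced DNA templates, and incubation ran 0.8–1.5 h at the lowest to 10–20 min at the highest concentrations. Apparent Kd is the median of binding-curve fits for individual clusters. Designs measured on fewer than 10 clusters were excluded.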"}, "MS2 coat protein [2]": {"test_system": "MS2 coat protein", "test": "apparent Kd, MS2 coat protein; higher = weaker binding; RNA-MaP array; FMN 200 µM where present", "method_in_brief": "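Each design was made on Illumina sequencing-chip clusters by stalled E. coli RNA polymerase and titrated with SNAP-549-labelled MS2 coat protein from 0.7 or 1.5 nM, doubling to 3 µM, in the absence and then the presence of constant ligand. The buffer was 100 mM Tris-HCl pH 7.5, 80 mM KCl, 4 mM MgCl2, BSA, DTT, yeast tRNA and Tween-20. The apparent Kd is the median of filtered per-cluster fits of binding curves, with green signal normalised to red-channel RNA signal and control-cluster median Fmax.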"}, "[3]": {"details": "designed as: ON switch for flavin mononucleotide, no ligand"}, "[4]": {"details": "ligand present: flavin mononucleotide, designed as: ON switch for flavin mononucleotide"}, "[5]": {"details": "designed as: OFF switch for flavin mononucleotide, no ligand"}, "[6]": {"details": "ligand present: flavin mononucleotide, designed as: OFF switch for flavin mononucleotide"}, "[7]": {"details": "designed as: OFF switch for tryptophan, no ligand"}, "[8]": {"details": "ligand present: tryptophan, designed as: OFF switch for tryptophan"}}, "data": [{"sequence": "GACGGGCCUAUUGAUACCAGACCUAGUGACAACAUGAGGAUCACCCAUGUGACGGCAAAAGUCCCUUGGCAGCAAGUAGAAAUAA", "values": [{"measurement": "apparent Kd", "setting": "MS2 coat protein [1]; designed as: ON switch for theophylline, no ligand", "result": 0.0126, "unit": "µM"}, {"measurement": "apparent Kd", "setting": "MS2 coat protein [1]; ligand present: theophylline, designed as: ON switch for theophylline", "result": 0.0123, "unit": "µM"}]}, {"sequence": "UGGGAUAGCCAGAAGGUGGAAGCAACAACUGUCCAAGGAUAUGGUUGUUAUAAGGCAUCACACAUGAGGAUCACCCAUGUUAAU", "values": [{"measurement": "apparent Kd", "setting": "MS2 coat protein [1]; [3]", "result": 0.0832, "unit": "µM"}, {"measurement": "apparent Kd", "setting": "MS2 coat protein [1]; [4]", "result": 0.0352, "unit": "µM"}]}, {"sequence": "GCCUCGAACUCAGGAUAUCAGAGAGGUUGCCGCUGAGAAGGGAGACAUGAGGAUCACCCAUGUACAGUCAUGACCGUCGAGUUG", "values": [{"measurement": "apparent Kd", "setting": "MS2 coat protein [1]; [3]", "result": 0.0658, "unit": "µM"}, {"measurement": "apparent Kd", "setting": "MS2 coat protein [1]; [4]", "result": 0.084, "unit": "µM"}]}, {"sequence": "UCAUGAAAGUCAGGAUAUGGCCACAUGAGGAUCACCCAUGUUUGCUUUAUCGAGCGAAACUGAGACCAGAAGGGACGGACAUUC", "values": [{"measurement": "apparent Kd", "setting": "MS2 coat protein [1]; [3]", "result": 0.0208, "unit": "µM"}, {"measurement": "apparent Kd", "setting": "MS2 coat protein [1]; [4]", "result": 0.0111, "unit": "µM"}]}, {"sequence": "ACAACUGCAGGAUAUACGAGGGCCGAGGUAUCCGUCCUCGGACAUGAGGAUCACCCAUGUAGAAGGGCAACGAU", "values": [{"measurement": "apparent Kd", "setting": "MS2 coat protein [1]; [5]", "result": 0.0209, "unit": "µM"}, {"measurement": "apparent Kd", "setting": "MS2 coat protein [1]; [6]", "result": 0.0241, "unit": "µM"}]}, {"sequence": "GUCGGUGCAGGAUAUCGAGGCGCCAACAUGAGGAUCACCCAUGUGUGUGAUCGGGUGCACCGAGAAGGGCACUUGC", "values": [{"measurement": "apparent Kd", "setting": "MS2 coat protein [1]; [5]", "result": 0.11, "unit": "µM"}, {"measurement": "apparent Kd", "setting": "MS2 coat protein [1]; [6]", "result": 0.345, "unit": "µM"}]}, {"sequence": "UGUAGACAUGAGGAUCACCCAUGUGCAACUGCAACAGGAUAUAGGGAGCGAUAGGAACGCCUAGAAGGGUUGAUCU", "values": [{"measurement": "apparent Kd", "setting": "MS2 coat protein [1]; [3]", "result": 0.0283, "unit": "µM"}, {"measurement": "apparent Kd", "setting": "MS2 coat protein [1]; [4]", "result": 0.0246, "unit": "µM"}]}, {"sequence": "CUAUGGGAUAAGGAUAUAAUAAUUGAGAAGGAGUUAGAAGGUAUAACAUGAGGAUCACCCAUGUGAGGGCCCUA", "values": [{"measurement": "apparent Kd", "setting": "MS2 coat protein [1]; [5]", "result": 0.00922, "unit": "µM"}, {"measurement": "apparent Kd", "setting": "MS2 coat protein [1]; [6]", "result": 0.00907, "unit": "µM"}]}, {"sequence": "GUAAAACUGUAAGGAUAUGAUGAACUUUAACCCUCAGAAGGAACACCACAUGAGGAUCACCCAUGUUAGGAAAGCAACUUGUUG", "values": [{"measurement": "apparent Kd", "setting": "MS2 coat protein [1]; [3]", "result": 0.0141, "unit": "µM"}, {"measurement": "apparent Kd", "setting": "MS2 coat protein [1]; [4]", "result": 0.0138, "unit": "µM"}]}, {"sequence": "UGGGUCCGAUCAGGAUAUUAGCUACCGGAGUAUGACUGGUACUACAUGAGGAUCACCCAUGUUGCUAAGAAGGGAUGAACUGAA", "values": [{"measurement": "apparent Kd", "setting": "MS2 coat protein [1]; [3]", "result": 0.0974, "unit": "µM"}, {"measurement": "apparent Kd", "setting": "MS2 coat protein [1]; [4]", "result": 0.0266, "unit": "µM"}]}, {"sequence": "UACAUUAUAGAGAAGGAUUACUCACACAUGAGGAUCACCCAUGUGUCCAUCAUGGCUGUAGGUUAAUAGGAUAUCUUAGAAGUG", "values": [{"measurement": "apparent Kd", "setting": "MS2 coat protein [1]; [5]", "result": 0.0641, "unit": "µM"}, {"measurement": "apparent Kd", "setting": "MS2 coat protein [1]; [6]", "result": 0.155, "unit": "µM"}]}, {"sequence": "UAAGUUUUAGAGAAGGCCUGGAAUUGCUGUGCAGGAGGAUAUCUGGGACAUGAGGAUCACCCAUGUAGCCGCUAAGCGUAAGGG", "values": [{"measurement": "apparent Kd", "setting": "MS2 coat protein [1]; [5]", "result": 0.0466, "unit": "µM"}, {"measurement": "apparent Kd", "setting": "MS2 coat protein [1]; [6]", "result": 0.0831, "unit": "µM"}]}, {"sequence": "CAAAAUGCGGCGGCCGCCACUCAGCUCCGUGUGGUUGGUCAUCUUAACAUGAGGAUCACCCAUGUGAGGACCGGGCCAGCGAGUG", "values": [{"measurement": "apparent Kd", "setting": "MS2 coat protein [1]; [7]", "result": 0.0135, "unit": "µM"}, {"measurement": "apparent Kd", "setting": "MS2 coat protein [1]; [8]", "result": 0.0139, "unit": "µM"}]}, {"sequence": "UAGUAACAUGAGGAUCACCCAUGUGAGGAUAUCUGGCUAGGCUAAAGCAGAGAAACCAAGAGAAGGCACGGGAU", "values": [{"measurement": "apparent Kd", "setting": "MS2 coat protein [1]; [5]", "result": 0.0194, "unit": "µM"}, {"measurement": "apparent Kd", "setting": "MS2 coat protein [1]; [6]", "result": 0.0208, "unit": "µM"}]}, {"sequence": "CAUGUGUAAGGAUAUGCGUCGAUAUCAACUAACUAUAUGAUGCAGAAGGUACAUGAGGAUCACCCAUGUGAACU", "values": [{"measurement": "apparent Kd", "setting": "MS2 coat protein [1]; [5]", "result": 0.0303, "unit": "µM"}, {"measurement": "apparent Kd", "setting": "MS2 coat protein [1]; [6]", "result": 0.118, "unit": "µM"}]}, {"sequence": "GUACCGUAAACGGCCGCCACUGACAUGAGGAUCACCCAUGUGCUGGUGGUGCACAACCUCAGGUUCAGGACCGGGUUUCCGAGCU", "values": [{"measurement": "apparent Kd", "setting": "MS2 coat protein [1]; [7]", "result": 0.0251, "unit": "µM"}, {"measurement": "apparent Kd", "setting": "MS2 coat protein [1]; [8]", "result": 0.055, "unit": "µM"}]}, {"sequence": "AACACACCAAAUGAUACCAGCUACAACAUGAUACAAAACCACAUGAGGAUCACCCAUGUAAGCCCUUGGCAGCAUACUACUGUAA", "values": [{"measurement": "apparent Kd", "setting": "MS2 coat protein [1]; designed as: OFF switch for theophylline, no ligand", "result": 0.0181, "unit": "µM"}, {"measurement": "apparent Kd", "setting": "MS2 coat protein [1]; ligand present: theophylline, designed as: OFF switch for theophylline", "result": 0.0425, "unit": "µM"}]}, {"sequence": "UUGAUUACCCAAGCGUGAUGGUCCUAGGAACGAGGACCGGUACGGCCGCCACUCGCAAGCAAACAUGAGGAUCACCCAUGUUUAU", "values": [{"measurement": "apparent Kd", "setting": "MS2 coat protein [1]; [7]", "result": 0.0131, "unit": "µM"}, {"measurement": "apparent Kd", "setting": "MS2 coat protein [1]; [8]", "result": 0.023, "unit": "µM"}]}, {"sequence": "UUGGAGAUAGGAUAUACGAGGAGAGUAGAGGGAAGGUGAUGACAUGAGGAUCACCCAUGUAGAAGGAUCAGGAG", "values": [{"measurement": "apparent Kd", "setting": "MS2 coat protein [2]; [5]", "result": 0.155, "unit": "µM"}, {"measurement": "apparent Kd", "setting": "MS2 coat protein [2]; [6]", "result": 0.1, "unit": "µM"}]}, {"sequence": "GAUUCACAUGAGGAUCACCCAUGUGAGGAUAUAGUGCAAGAGGUGGAUGCCCACCUCCCUAGAAGGCACACGGG", "values": [{"measurement": "apparent Kd", "setting": "MS2 coat protein [2]; [5]", "result": 0.0286, "unit": "µM"}, {"measurement": "apparent Kd", "setting": "MS2 coat protein [2]; [6]", "result": 0.024, "unit": "µM"}]}, {"sequence": "GGCACCAUCACAGGAUAUGCUUUCUUUUGGGAAGCAGAAGGGUGUAACAUGAGGAUCACCCAUGUGGUGCCAGGGCGUGAGCCC", "values": [{"measurement": "apparent Kd", "setting": "MS2 coat protein [2]; [3]", "result": 0.175, "unit": "µM"}, {"measurement": "apparent Kd", "setting": "MS2 coat protein [2]; [4]", "result": 0.014, "unit": "µM"}]}, {"sequence": "GACGGGCAGCUCGUGAUCCCAUCGCCAGAAGGGCCACAUGAGGAUCACCCAUGUCGUAAAACAAGGCAGGAUAUGGCAGGGAAC", "values": [{"measurement": "apparent Kd", "setting": "MS2 coat protein [2]; [3]", "result": 0.00993, "unit": "µM"}, {"measurement": "apparent Kd", "setting": "MS2 coat protein [2]; [4]", "result": 0.00521, "unit": "µM"}]}]}
